The values below come from ChEMBL document CHEMBL1681716, “Novel dihydrothieno[2,3-e]indazole derivatives as IκB kinase inhibitors” (Bioorg Med Chem Lett, 2011).

In experiment [1] the target is T1, Inhibitor of nuclear factor kappa-B kinase subunit beta (Homo sapiens, UniProt O14920).
T1 sequence (O14920 whole entry): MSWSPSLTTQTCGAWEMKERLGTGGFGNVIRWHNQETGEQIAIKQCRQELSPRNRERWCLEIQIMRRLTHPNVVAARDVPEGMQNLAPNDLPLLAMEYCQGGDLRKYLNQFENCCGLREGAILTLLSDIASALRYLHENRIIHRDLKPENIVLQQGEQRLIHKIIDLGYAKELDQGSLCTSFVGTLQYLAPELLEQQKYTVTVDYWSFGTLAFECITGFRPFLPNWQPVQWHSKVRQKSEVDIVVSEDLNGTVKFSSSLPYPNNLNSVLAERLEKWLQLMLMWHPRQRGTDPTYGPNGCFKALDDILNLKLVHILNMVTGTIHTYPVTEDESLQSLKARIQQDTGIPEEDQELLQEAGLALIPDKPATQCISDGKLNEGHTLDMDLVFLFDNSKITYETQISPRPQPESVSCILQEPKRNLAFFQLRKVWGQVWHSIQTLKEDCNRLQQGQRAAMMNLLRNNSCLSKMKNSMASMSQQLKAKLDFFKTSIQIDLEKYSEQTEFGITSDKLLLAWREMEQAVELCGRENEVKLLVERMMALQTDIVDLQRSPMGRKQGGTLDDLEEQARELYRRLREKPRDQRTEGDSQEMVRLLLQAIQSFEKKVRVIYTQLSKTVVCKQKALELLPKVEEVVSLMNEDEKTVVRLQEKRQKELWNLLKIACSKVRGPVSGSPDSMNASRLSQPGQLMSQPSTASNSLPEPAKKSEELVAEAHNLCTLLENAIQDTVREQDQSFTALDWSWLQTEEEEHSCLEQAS
The experiment in a line: Inhibition of human IKK-beta by substrate phosphorylation assay. The method in brief: (§1)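 Human IKK-α or IKK-β was tested on a biotinylated 21-residue IκBα peptide captured on avidin-coated plates and blocked with 3% BSA. Enzyme in 25 mM Tris pH 7.4, 2 mM DTT and 0.01% Tween 20 was preincubated with compound (1% DMSO) for 10 min at 25 °C. An ATP/MgCl₂ solution started the reaction, which ran 60 min at 25 °C. Phospho-IκBα was detected with a mouse monoclonal antibody, then HRP anti-mouse IgG and TMB.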

Experiment [2] addresses T2, Inhibitor of nuclear factor kappa-B kinase subunit alpha (Homo sapiens, UniProt O15111).
T2 sequence (O15111 whole entry): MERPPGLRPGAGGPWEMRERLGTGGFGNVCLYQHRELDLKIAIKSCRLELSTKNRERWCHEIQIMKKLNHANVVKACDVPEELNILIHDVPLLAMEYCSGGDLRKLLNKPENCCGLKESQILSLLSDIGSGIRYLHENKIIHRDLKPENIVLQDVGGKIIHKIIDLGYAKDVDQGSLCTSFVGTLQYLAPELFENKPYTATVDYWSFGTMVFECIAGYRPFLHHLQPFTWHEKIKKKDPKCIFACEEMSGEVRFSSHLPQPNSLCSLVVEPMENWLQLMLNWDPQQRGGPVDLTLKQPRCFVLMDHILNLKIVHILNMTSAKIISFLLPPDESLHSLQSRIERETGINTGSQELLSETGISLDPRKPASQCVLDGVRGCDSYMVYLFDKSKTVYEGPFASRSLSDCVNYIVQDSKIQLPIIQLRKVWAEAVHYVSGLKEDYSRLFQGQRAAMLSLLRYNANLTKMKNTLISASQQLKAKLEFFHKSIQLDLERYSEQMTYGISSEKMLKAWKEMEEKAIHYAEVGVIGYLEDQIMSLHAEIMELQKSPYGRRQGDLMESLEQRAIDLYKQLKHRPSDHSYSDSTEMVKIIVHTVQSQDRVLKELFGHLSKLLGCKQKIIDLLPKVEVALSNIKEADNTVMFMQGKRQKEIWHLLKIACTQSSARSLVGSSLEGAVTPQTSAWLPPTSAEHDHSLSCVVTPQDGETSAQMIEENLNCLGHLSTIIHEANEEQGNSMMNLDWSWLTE
The experiment in a line: Inhibition of human IKK-alpha by substrate phosphorylation assay. The method, boiled down: as §1

A further experiment concerns Mus musculus. The experiment in a line: Antiinflammatory activity in po dosed DBA/2 mouse assessed as inhibition of LPS-stimulated plasma TNFalpha production pretreated 60 mins before LPS challenge measured after 90 mins by ELISA. The experiment is classed as functional, organism-based. The method in brief:
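Female DBA/2 mice were given compound by oral gavage at 3 and 10 mg/kg. After 60 min, LPS in 0.2 mL saline was injected i.p. Plasma TNF-α was measured by ELISA 90 min after the LPS challenge.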

The subject of the next experiment is THP-1. The experiment in a line: Antiinflammatory activity in human THP1 cells assessed as inhibition of LPS-induced TNF-alpha production after 6 hrs by ELISA. The settings on record: THP-1, 6 h. On the technique in general: ELISA stands for enzyme-linked immunosorbent assay.

`NC(=O)Nc1sc2c(c1C(N)=O)CCc1nn(C3CCCCN(Cc4ccccc4)C3)cc1-2` (racemic) displayed an IC50 in experiment [1] greater than 10 µM.
As for `NC(=O)Nc1sc2c(c1C(N)=O)CCc1nn(C3CCCN(Cc4ccc(F)cc4F)C3)cc1-2` (stereo unspecified), the IC50 in experiment [2] is greater than 100 µM; in experiment [1], 1.7 µM; in the experiment on THP-1, 0.8 µM. For the same compound, the inhibition entry in the experiment with Mus musculus was “Dose-dependent effect”.
Regarding `NC(=O)Nc1sc2c(c1C(N)=O)CCc1nn(Cc3ccccc3)cc1-2`, the IC50 was 4.2 µM in experiment [1] and 5.6 µM with THP-1.
Take `NC(=O)Nc1sc2c(c1C(N)=O)CCc1nn(C3CCCN(Cc4ccc(N)cc4F)C3)cc1-2` (stereo unspecified): the IC50 is 9 µM in experiment [2], 0.5 µM in experiment [1] and 0.5 µM with THP-1.
As to `NC(=O)Nc1sc2c(c1C(N)=O)CCc1nn(C3CCCN(Cc4ccc(Cl)cc4)C3)cc1-2` (stereo unspecified), the IC50 in experiment [2] was greater than 100 µM; in experiment [1], 2.5 µM; with THP-1, 0.6 µM.
Take `NC(=O)Nc1sc2c(c1C(N)=O)CCc1nn(C3CCN(Cc4ccccc4)C3)cc1-2` (racemic): the IC50 came to 3 µM in experiment [1] and 1.7 µM with THP-1.
`NC(=O)Nc1sc2c(c1C(N)=O)CCc1nn(C3CCN(Cc4ccccc4)CC3)cc1-2`: the IC50 in experiment [1] came out at 4.8 µM; with THP-1, 1.2 µM.
As for `NC(=O)Nc1sc2c(c1C(N)=O)CCc1nn(Cc3cccnc3)cc1-2`, the figures for the IC50 (in experiment [1]; in the experiment on THP-1) were 4.8 µM and 24 µM, respectively.
In experiment [1], `COCCn1cc2c(n1)CCc1c-2sc(NC(N)=O)c1C(N)=O` gave an IC50 of 11 µM.
With `CCCn1ncc2c1CCc1c-2sc(NC(N)=O)c1C(N)=O`, the IC50 came to 2.2 µM in experiment [1] and 42 µM in the experiment with THP-1.
In the case of `CN(C)CCn1cc2c(n1)CCc1c-2sc(NC(N)=O)c1C(N)=O`, in experiment [1], the IC50 was 8.8 µM.
For `NC(=O)Nc1sc2c(c1C(N)=O)CCc1nn(Cc3ccccn3)cc1-2`, the IC50 in experiment [1] is 4.5 µM; in the experiment on THP-1, greater than 30 µM.
`CCCCCCn1cc2c(n1)CCc1c-2sc(NC(N)=O)c1C(N)=O` came in with an IC50 in experiment [1] of 8.4 µM.
Turning to `NC(=O)Nc1sc2c(c1C(N)=O)CCc1c-2cnn1Cc1ccc(F)cc1`, the IC50 in experiment [1] is 0.2 µM; in the experiment with THP-1, 12 µM.
For `NC(=O)Nc1sc2c(c1C(N)=O)CCc1nn(C3CCCN(Cc4ccc(Cl)cc4F)C3)cc1-2` (stereo unspecified), the figures for the IC50 (in experiment [2]; in experiment [1]; in the experiment with THP-1) were 41 µM, 0.5 µM and 4.4 µM, respectively.
For the compound `CCCn1cc2c(n1)CCc1c-2sc(NC(N)=O)c1C(N)=O`, the IC50 in experiment [1] amounted to 2.9 µM; in the experiment with THP-1 it was 5.2 µM.
With `CC(C)n1cc2c(n1)CCc1c-2sc(NC(N)=O)c1C(N)=O`, the figures for the IC50 (in experiment [1]; with THP-1) were 2.3 µM and 4.6 µM, respectively.
With `COc1ccc(CN2CCCC(n3cc4c(n3)CCc3c-4sc(NC(N)=O)c3C(N)=O)C2)c(F)c1` (stereo unspecified), the IC50 in experiment [2] is greater than 100 µM; in experiment [1] it was 1.9 µM; with THP-1 it was 3.8 µM.
For `CCCCn1cc2c(n1)CCc1c-2sc(NC(N)=O)c1C(N)=O`, the IC50 in experiment [1] was 2.7 µM; in the experiment with THP-1, 4 µM.
As for `CN(CCn1cc2c(n1)CCc1c-2sc(NC(N)=O)c1C(N)=O)Cc1ccccc1`, the IC50 is 4.6 µM in experiment [1] and 5.1 µM in the experiment on THP-1.
Consider `NC(=O)Nc1sc2c(c1C(N)=O)CCc1nn(C3CCCN(Cc4ccccc4)C3)cc1-2` (racemic), for which the IC50 in experiment [2] is greater than 100 µM; in experiment [1] it was 2.2 µM; in the experiment on THP-1, 0.5 µM.
`NC(=O)Nc1sc2c(c1C(N)=O)CCc1nn(Cc3ccc(F)cc3)cc1-2`: the IC50 in experiment [1] was determined as 0.9 µM; with THP-1, 2.5 µM.
Take `NC(=O)Nc1sc2c(c1C(N)=O)CCc1nn(Cc3ccncc3)cc1-2`: the values for the IC50 (in experiment [1]; in the experiment with THP-1) were 2.3 µM and 9 µM, respectively.
In turn, `CC(=O)Nc1ccc(CN2CCCC(n3cc4c(n3)CCc3c-4sc(NC(N)=O)c3C(N)=O)C2)c(F)c1` (stereo unspecified) displayed an IC50 in experiment [1] greater than 10 µM.
As for `NC(=O)Nc1sc2c(c1C(N)=O)CCc1nn(C3CN(Cc4ccccc4)C3)cc1-2`, the IC50 in experiment [1] came out at 7.1 µM; in the experiment with THP-1, 2.5 µM.
Consider `NC(=O)Nc1sc2c(c1C(N)=O)CCc1nn(C3CCCN(Cc4cc(F)c(F)cc4F)C3)cc1-2` (stereo unspecified), for which the IC50 in experiment [1] is 3.1 µM; in the experiment with THP-1, 0.3 µM.
`NC(=O)Nc1sc2c(c1C(N)=O)CCc1nn(C3CCCN(Cc4ccc(O)cc4F)C3)cc1-2` (stereo unspecified): the figures for the IC50 (in experiment [1]; in the experiment on THP-1) were 0.9 µM and 0.7 µM, respectively.

In general, IC50 refers to the point on the concentration scale where inhibition reaches its midpoint.
